Experimental data published in ChEMBL document CHEMBL4196223 (J Med Chem, 2018).
Where a SMILES comes first, the peptide text is derived from it. Bridges are numbered along the chain shown (N, C = ends).

Tests used:
Assay type in all cases: cell-based
[1] = biological target: Neuronal acetylcholine receptor; alpha3/beta4 (Rattus norvegicus, UniProt P04757+P12392); test: Antagonist activity at rat alpha3beta4 nACHR expressed in Xenopus laevis oocytes assessed as inhibition of acetyl choline-induced membrane currents pre-incubated for 5 mins prior to acetyl choline pulse at -70 mV potential by two-electrode voltage clamp assay
Sequence of Neuronal acetylcholine receptor; alpha3/beta4 (P04757 whole entry): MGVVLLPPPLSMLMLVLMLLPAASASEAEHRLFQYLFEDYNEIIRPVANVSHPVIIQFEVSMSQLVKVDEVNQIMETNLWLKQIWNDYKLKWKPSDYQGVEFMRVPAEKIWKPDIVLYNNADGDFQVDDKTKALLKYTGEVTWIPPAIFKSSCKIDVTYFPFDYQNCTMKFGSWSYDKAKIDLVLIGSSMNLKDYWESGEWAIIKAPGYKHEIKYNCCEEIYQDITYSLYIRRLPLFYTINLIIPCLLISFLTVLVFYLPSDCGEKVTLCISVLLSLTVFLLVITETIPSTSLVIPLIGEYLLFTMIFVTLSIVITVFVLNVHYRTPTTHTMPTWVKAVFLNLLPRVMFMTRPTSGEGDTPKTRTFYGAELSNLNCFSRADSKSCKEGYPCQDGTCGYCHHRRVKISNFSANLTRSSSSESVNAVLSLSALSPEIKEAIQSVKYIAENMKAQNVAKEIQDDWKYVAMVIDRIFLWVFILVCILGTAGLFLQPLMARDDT
Sequence of Neuronal acetylcholine receptor; alpha3/beta4 (P12392 whole entry): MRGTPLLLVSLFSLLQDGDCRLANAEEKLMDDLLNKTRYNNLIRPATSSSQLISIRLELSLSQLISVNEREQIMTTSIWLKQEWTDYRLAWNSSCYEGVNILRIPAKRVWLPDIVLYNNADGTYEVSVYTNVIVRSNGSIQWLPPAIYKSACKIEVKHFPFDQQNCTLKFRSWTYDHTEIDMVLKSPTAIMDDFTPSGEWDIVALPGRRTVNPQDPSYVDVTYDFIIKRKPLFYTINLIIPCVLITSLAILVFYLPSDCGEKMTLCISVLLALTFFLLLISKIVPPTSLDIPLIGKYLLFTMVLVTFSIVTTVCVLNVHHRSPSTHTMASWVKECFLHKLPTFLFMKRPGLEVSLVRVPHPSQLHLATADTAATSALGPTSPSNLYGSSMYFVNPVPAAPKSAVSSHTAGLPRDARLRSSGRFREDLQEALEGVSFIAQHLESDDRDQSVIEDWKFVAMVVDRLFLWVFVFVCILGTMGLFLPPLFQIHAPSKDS
Procedure, shortened: (§1)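 Rat subunit cRNAs (equimolar, ≥10 ng each) were expressed in oocytes held at 17 °C in ND96 and clamped at -70 mV 2-5 days after injection. Perfusate was ND96 with 0.1 mg/mL BSA and 1 µM atropine. After 5 min toxin exposure, 100 µM ACh was applied for 1 s/min. % response was fitted to a Hill equation for IC50 and nH, at room temperature, n=3-6.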

[2] = biological target: Nicotinic acetylcholine receptor alpha6/alpha3/beta4 (Rattus norvegicus, UniProt P04757+P12392+P43143); test: Antagonist activity at rat alpha6/alpha3beta4 nAChR nACHR expressed in Xenopus laevis oocytes assessed as inhibition of acetyl choline-induced membrane currents pre-incubated for 5 mins prior to acetyl choline pulse at -70 mV potential by two-electrode voltage clamp assay; procedure, shortened: as §1
Sequence of Nicotinic acetylcholine receptor alpha6/alpha3/beta4 (P04757 whole entry): as the sequence (P04757 whole entry) above
Sequence of Nicotinic acetylcholine receptor alpha6/alpha3/beta4 (P12392 whole entry): as the sequence (P12392 whole entry) above
Sequence of Nicotinic acetylcholine receptor alpha6/alpha3/beta4 (P43143 whole entry): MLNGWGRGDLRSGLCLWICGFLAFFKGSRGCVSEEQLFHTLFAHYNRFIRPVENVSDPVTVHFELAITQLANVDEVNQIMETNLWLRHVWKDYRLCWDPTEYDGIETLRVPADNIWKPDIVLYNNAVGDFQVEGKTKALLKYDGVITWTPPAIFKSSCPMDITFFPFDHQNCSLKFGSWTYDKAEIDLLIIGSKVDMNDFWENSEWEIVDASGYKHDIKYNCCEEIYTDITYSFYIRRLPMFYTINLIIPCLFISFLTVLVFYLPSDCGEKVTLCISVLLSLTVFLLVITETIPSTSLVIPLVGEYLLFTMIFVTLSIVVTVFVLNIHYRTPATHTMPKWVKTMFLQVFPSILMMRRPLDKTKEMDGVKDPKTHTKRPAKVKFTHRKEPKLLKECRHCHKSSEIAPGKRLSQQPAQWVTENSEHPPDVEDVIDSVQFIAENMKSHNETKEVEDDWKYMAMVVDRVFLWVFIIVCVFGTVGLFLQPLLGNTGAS

[3] = biological target: Nicotinic acetylcholine receptor alpha6/alpha3/beta4 (Rattus norvegicus) (UniProt P04757+P12392+P43143); test: Antagonist activity at rat alpha6/alpha3beta4 nAChR nACHR expressed in Xenopus laevis oocytes assessed as inhibition of acetyl choline-induced membrane currents at 10 uM pre-incubated for 5 mins prior to acetyl choline pulse at -70 mV potential by two-electrode voltage clamp assay
[4] = biological target: Neuronal acetylcholine receptor; alpha3/beta4 (Rattus norvegicus) (UniProt P04757+P12392); test: Antagonist activity at rat alpha3beta4 nACHR expressed in Xenopus laevis oocytes assessed as inhibition of acetyl choline-induced membrane currents at 10 uM pre-incubated for 5 mins prior to acetyl choline pulse at -70 mV potential by two-electrode voltage clamp assay
[5] = biological target: Neuronal acetylcholine receptor subunit alpha-7 (Rattus norvegicus, UniProt Q05941); test: Antagonist activity at rat alpha7 nACHR expressed in Xenopus laevis oocytes assessed as inhibition of acetyl choline-induced membrane currents pre-incubated for 5 mins prior to acetyl choline pulse at -70 mV potential by two-electrode voltage clamp assay
Sequence of Neuronal acetylcholine receptor subunit alpha-7 (Q05941 whole entry): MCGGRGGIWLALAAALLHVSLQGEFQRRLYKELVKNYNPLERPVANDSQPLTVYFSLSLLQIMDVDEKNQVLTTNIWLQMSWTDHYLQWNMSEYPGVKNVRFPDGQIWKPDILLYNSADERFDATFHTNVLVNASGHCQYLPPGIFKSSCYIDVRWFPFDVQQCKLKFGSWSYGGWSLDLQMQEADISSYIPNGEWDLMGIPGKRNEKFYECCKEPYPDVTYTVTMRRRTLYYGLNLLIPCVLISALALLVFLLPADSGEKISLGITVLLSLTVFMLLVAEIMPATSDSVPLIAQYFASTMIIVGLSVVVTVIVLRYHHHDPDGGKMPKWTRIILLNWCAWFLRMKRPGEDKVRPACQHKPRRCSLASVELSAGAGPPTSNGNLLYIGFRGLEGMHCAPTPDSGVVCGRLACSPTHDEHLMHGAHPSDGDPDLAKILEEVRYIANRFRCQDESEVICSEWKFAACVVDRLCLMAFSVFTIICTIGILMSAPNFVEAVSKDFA

[6] = biological target: Nicotinic acetylcholine receptor alpha9/alpha10 (Rattus norvegicus, UniProt P43144+Q9JLB5); test: Antagonist activity at rat alpha9alpha10 nACHR expressed in Xenopus laevis oocytes assessed as inhibition of acetyl choline-induced membrane currents pre-incubated for 5 mins prior to acetyl choline pulse at -70 mV potential by two-electrode voltage clamp assay
Sequence of Nicotinic acetylcholine receptor alpha9/alpha10 (P43144 whole entry): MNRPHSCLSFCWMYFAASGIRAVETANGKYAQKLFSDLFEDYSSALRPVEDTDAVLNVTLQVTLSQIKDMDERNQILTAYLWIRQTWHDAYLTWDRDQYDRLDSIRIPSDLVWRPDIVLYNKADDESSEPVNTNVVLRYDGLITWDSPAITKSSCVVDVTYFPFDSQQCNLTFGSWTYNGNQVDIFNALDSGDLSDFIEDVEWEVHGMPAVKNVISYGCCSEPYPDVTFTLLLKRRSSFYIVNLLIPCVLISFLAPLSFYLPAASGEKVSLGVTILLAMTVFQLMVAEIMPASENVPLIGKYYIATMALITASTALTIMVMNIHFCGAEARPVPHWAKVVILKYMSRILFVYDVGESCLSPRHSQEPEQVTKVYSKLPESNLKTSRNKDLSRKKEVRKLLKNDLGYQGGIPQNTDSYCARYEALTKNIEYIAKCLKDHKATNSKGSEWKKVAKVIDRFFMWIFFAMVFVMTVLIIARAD
Sequence of Nicotinic acetylcholine receptor alpha9/alpha10 (Q9JLB5 whole entry): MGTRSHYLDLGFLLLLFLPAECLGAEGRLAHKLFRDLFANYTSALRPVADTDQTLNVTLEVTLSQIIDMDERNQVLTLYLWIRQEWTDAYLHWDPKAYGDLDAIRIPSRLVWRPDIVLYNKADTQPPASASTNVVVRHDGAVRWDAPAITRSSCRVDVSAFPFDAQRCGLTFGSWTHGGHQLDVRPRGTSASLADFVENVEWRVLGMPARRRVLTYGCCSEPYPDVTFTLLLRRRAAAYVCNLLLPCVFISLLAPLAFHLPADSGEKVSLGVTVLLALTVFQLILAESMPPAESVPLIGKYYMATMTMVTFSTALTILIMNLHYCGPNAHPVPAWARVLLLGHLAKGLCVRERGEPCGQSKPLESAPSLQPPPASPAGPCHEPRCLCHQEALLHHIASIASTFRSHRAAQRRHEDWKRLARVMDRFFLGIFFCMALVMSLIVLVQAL

Structure (SMILES)	IC50 [1] [nM]	IC50 [2] [nM]	inhibition [3] [%]	other results
CC[C@H](C)[C@@H]1NC(=O)[C@@H]2CCCN2C(=O)[C@H](CO)NC(=O)[C@H](CCSC)NC(=O)[C@H](C)NC(=O)[C@H](Cc2cnc[nH]2)NC(=O)[C@@H]2CSSC[C@H](NC(=O)CN)C(=O)N[C@@H](CSSC[C@@H](C(N)=O)NC1=O)C(=O)N[C@@H](CO)C(=O)N[C@@H](Cc1cnc[nH]1)C(=O)N1CCC[C@H]1C(=O)N[C@@H](C(C)C)C(=O)N2 (H-GCCSHPVCHAMSPIC-NH2; disulfide 2-8, 3-15)	2	19	–	–
CC[C@H](C)[C@@H]1NC(=O)[C@@H]2CCCN2C(=O)[C@H](CO)NC(=O)[C@H](CCSC)NC(=O)[C@H](C)NC(=O)[C@H](CC(=O)O)NC(=O)[C@@H]2CSSC[C@H](NC(=O)CN)C(=O)N[C@@H](CSSC[C@@H](C(N)=O)NC1=O)C(=O)N[C@@H](CO)C(=O)N[C@@H](Cc1cnc[nH]1)C(=O)N1CCC[C@H]1C(=O)N[C@H](C(C)C)C(=O)N2	–	–	< 50	inhibition [4]: < 50%
CC[C@H](C)[C@@H]1NC(=O)[C@@H]2CCCN2C(=O)[C@H](CO)NC(=O)[C@H](CCSC)NC(=O)[C@H](C)NC(=O)[C@H](CCCCN)NC(=O)[C@@H]2CSSC[C@H](NC(=O)CN)C(=O)N[C@@H](CSSC[C@@H](C(N)=O)NC1=O)C(=O)N[C@@H](CO)C(=O)N[C@@H](Cc1cnc[nH]1)C(=O)N1CCC[C@H]1C(=O)N[C@@H](C(C)C)C(=O)N2 (H-GCCSHPVCKAMSPIC-NH2; disulfide 2-8, 3-15)	–	–	–	IC50 [5]: > 10000 nM; IC50 [6]: > 10000 nM
CC[C@H](C)[C@@H]1NC(=O)[C@@H]2CCCN2C(=O)[C@H](CO)NC(=O)[C@H](CCSC)NC(=O)[C@H](C)NC(=O)[C@H](Cc2ccccc2)NC(=O)[C@@H]2CSSC[C@H](NC(=O)CN)C(=O)N[C@@H](CSSC[C@@H](C(N)=O)NC1=O)C(=O)N[C@@H](CO)C(=O)N[C@@H](Cc1cnc[nH]1)C(=O)N1CCC[C@H]1C(=O)N[C@@H](C(C)C)C(=O)N2 (H-GCCSHPVCFAMSPIC-NH2; disulfide 2-8, 3-15)	11	10	–	–
CC[C@H](C)[C@@H]1NC(=O)[C@@H]2CCCN2C(=O)[C@H](CO)NC(=O)[C@H](CCSC)NC(=O)[C@H](C)NC(=O)[C@H](CCC(=O)O)NC(=O)[C@@H]2CSSC[C@H](NC(=O)CN)C(=O)N[C@@H](CSSC[C@@H](C(N)=O)NC1=O)C(=O)N[C@@H](CO)C(=O)N[C@@H](Cc1cnc[nH]1)C(=O)N1CCC[C@H]1C(=O)N[C@@H](C(C)C)C(=O)N2 (H-GCCSHPVCEAMSPIC-NH2; disulfide 2-8, 3-15)	–	–	< 50	–
CC[C@H](C)[C@@H]1NC(=O)[C@@H]2CCCN2C(=O)[C@H](CO)NC(=O)[C@H](CCSC)NC(=O)[C@H](C)NC(=O)[C@H](CC(=O)O)NC(=O)[C@@H]2CSSC[C@H](NC(=O)CN)C(=O)N[C@@H](CSSC[C@@H](C(N)=O)NC1=O)C(=O)N[C@@H](CO)C(=O)N[C@@H](Cc1cnc[nH]1)C(=O)N1CCC[C@H]1C(=O)N[C@@H](C(C)C)C(=O)N2	–	–	< 50	–
